From PubChem
The list is not random: actives were taken first. Their share in the collection is about 3.7%.
Cl transport mod – modulators of human KCC2 chloride dependent transport; Q9H2X9; KCC2 cells, thallium flux FluoZin-2 fluorescence; B-score of Tl+ flux slope (higher = more flux/activation; lower = inhibition) at 10 µM; 190,000 compounds, 2.2% hits;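 active = thallium flux slope and its plate-corrected score both differing from the plate sample mean at a set confidence after two filtering rounds, in either direction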;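 also: slope of fluorescence scaled to starting intensity during 10 to 20 s after thallium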
Calpain2 inh – inhibitors of pig calpain II; AID 1236; inhibition, % at 16 µM; 220,000 compounds, 0.37% hits; purified calpain II, fluorogenic peptide substrate, 30 min;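 active = inhibition above about 50%, limit read from the data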
ROMK mod – human ROMK K+ channel modulation, primary screen; P48048; Tet-inducible ROMK, thallium flux fluorescence; actives lie on both sides; B-score at 10 µM; 130,000 compounds, 2% hits; AID 1918;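 active = signal ratio slope over the read window, or its plate-corrected B-score, at least 3 SD from the plate mean, either direction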;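 also: B-score of the F/F0 ratio slope over 7 to 12 s after thallium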
Target sequence (P48048 whole entry, looked up): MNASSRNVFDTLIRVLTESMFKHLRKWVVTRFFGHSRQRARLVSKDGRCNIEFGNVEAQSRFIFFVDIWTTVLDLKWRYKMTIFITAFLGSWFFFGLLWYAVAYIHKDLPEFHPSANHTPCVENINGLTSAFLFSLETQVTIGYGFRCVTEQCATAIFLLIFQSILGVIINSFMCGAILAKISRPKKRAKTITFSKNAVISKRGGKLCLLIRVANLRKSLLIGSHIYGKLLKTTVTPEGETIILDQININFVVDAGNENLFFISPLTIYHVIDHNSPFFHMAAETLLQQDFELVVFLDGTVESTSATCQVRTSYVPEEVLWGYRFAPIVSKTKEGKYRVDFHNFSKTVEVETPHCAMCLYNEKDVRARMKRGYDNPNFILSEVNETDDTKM
PKD1 inh – PKD1 (human) kinase inhibition. Q15139. PKD1 kinase fluorescence polarization assay. inhibition, % (test concentration not listed). 200,000 compounds, 0.056% hits. AID 797; in the data active = inhibition above about 50%
Arbovirus anti – antivirals against arbovirus infection; 200,000 compounds, 0.37% hits; inhibition, % at 10 µM; arbovirus infection cell-based antiviral screen; in the data active = inhibition above about 30%
MDM2 E3 inh – Mdm2 E3 ligase (human) inhibition | Q00987 | cell-based MDM2 ubiquitination luciferase reporter, 2 h; 0 = plate control, 100 = twice control, blank-subtracted | signal enhancement, % at 5 µM | 210,000 compounds, 0.11% hits;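 active = signal enhancement of 30% or more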;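 also: luminescence tracks abundance of the self-degrading MDM2-luciferase fusion protein; higher signal means inhibition of MDM2 E3 ligase activity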
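system = mammalian cells stably expressing self-ubiquitinating, self-degrading MDM2 E3–luciferase fusion | quantity = 2000 cells per well seeded | incubation = 4 h cell settling then 2 h compound exposure, 37 °C | signal = SteadyLite luminescence, 15 min reagent step | benchmarks = plate control and blank wells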
KCC2 sec1 – KCC2 (human) modulation, secondary assay. AID 1713. shares compounds with Cl transport mod. HEK293-KCC2, thallium flux, FluoZin2 fluorescence; active compounds read high. 3,700 compounds, 15% hits. normalised thallium flux (F/F0 slope) at 10 µM;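 active = thallium flux slope above the same plate's solvent-only control mean plus 3 SD; inconclusive = the two replicate wells disagree; inactive = no significant difference from solvent-only control wells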
KCC2 bumet counter – bumetanide-insensitive thallium flux in KCC2 cells with ouabain, counter-screen; normalized thallium flux at 10 µM; HEK293-KCC2 + bumetanide/ouabain, thallium flux FluoZin2; active compounds read high; 3,700 compounds, 49% hits; shares compounds with Cl transport mod;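 active = thallium entry rate above the same plate's blocked-transporter control wells by more than 3 SD; inconclusive = the two repeat wells disagree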;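 also: raw slope of fluorescence over initial fluorescence between 10 and 20 s after thallium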
KCC2 sec2 – KCC2 (human) modulation, second secondary assay; 3,700 compounds, 23% hits; HEK293-KCC2, thallium flux FluoZin2 fluorescence; actives lie on both sides; F/F0 rise rate, 10–20 s post-thallium; shares compounds with Cl transport mod; normalized thallium flux at 10 µM;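 active = thallium flux slope more than 3 SD above or below the plate's solvent-only control mean, mostly below; inconclusive = the two repeat wells disagreed; inactive = no significant shift from solvent-only controls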
HEK293 Tl flux – counter-screen for KCC2 modulators: effect in parental HEK293 cells | 3,700 compounds, 46% hits | thallium flux FluoZin2, ouabain; baseline-ratio fluorescence slope, 10–20 s after thallium | shares compounds with Cl transport mod | thallium flux rate (normalised fluorescence) at 10 µM;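 active = thallium flux rate significantly above the same plate's solvent-only control wells, beyond their mean plus 3 SD; inconclusive = the two replicate wells gave conflicting results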
KCC2 retest ouab – modulates human KCC2 on retest with ouabain; AID 1717; shares compounds with Cl transport mod; 3,700 compounds, 48% hits; raw Tl+ flux slope (below DMSO = inhibition, above = activation) at 10 µM; HEK293-KCC2, thallium flux FluoZin2 fluorescence; bidirectional: low = inhibitor, high = activator;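 active = thallium flux slope beyond 3 SD from same-plate DMSO control mean in most replicates, usually higher, sometimes lower; inconclusive = repeat tests gave conflicting results; inactive = no significant difference from controls in most replicates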;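 also: slope of initial-normalized fluorescence between seconds 10 and 20 after thallium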
HEK293 Tl flux2 – acts in parental HEK cells, second KCC2 counter-screen | shares compounds with Cl transport mod | HEK293 parental, thallium flux FluoZin-2 fluorescence slope | thallium flux slope at 10 µM | 3,700 compounds, 33% hits | AID 1718;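 active = thallium flux slope above the same plate's solvent-control mean plus 3 SD in both duplicate wells; inconclusive = duplicate wells that disagreed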;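 also: run without ouabain in cells lacking the KCC2 cotransporter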
Hits are given with their value; 0 = inactive; ? = inconclusive; - = not tested or not shown; ! = a repeat was not active.

SMILES	Cl transport mod	Calpain2 inh	ROMK mod	PKD1 inh	Arbovirus anti	MDM2 E3 inh	KCC2 sec1	KCC2 bumet counter	KCC2 sec2	HEK293 Tl flux	KCC2 retest ouab	HEK293 Tl flux2
Cc1cc2ccccc2c(=O)n1CC(=O)NCc1ccco1	0	0	0	0	0	0	-	-	-	-	-	-
C/C(CC(=O)NC1C2CC3CC(C2)CC1C3)=N\NC(=O)Cc1cccs1 (stereo unspecified)	0	0	0	0	0	0	-	-	-	-	-	-
CC(=C/c1ccccc1)/C=N/n1c(-c2ccco2)n[nH]c1=S	-	0	-	0	0	0	-	-	-	-	-	-
CCOc1ccc(N=Nc2c(=O)[nH]n3c(=O)cc(C)[nH]c23)cc1	-	0	-	0	0	0	-	-	-	-	-	-
CCCCC(=O)Nc1ccc(NC(=S)NC(=O)c2ccco2)cc1OC	13	0	-	-	-	0	0.022	0.047	?	0.02	0.026	0.022
CC1=Nc2ccccc2/C1=C\c1nc(-c2ccc(F)cc2)oc1O	0	0	0	0	0	0	-	-	-	-	-	-
CC(C)CCNC(=O)c1csc2c1CCCCC2	0	0	0	0	0	0	-	-	-	-	-	-
CCn1c(-c2csc3c2CCC(C)C3)n[nH]c1=S (stereo unspecified)	11	0	-	0	0	0	0	0.027	0	0.024	0.03	0.014
COc1cccc(COc2ccc3c(C)c(Cc4ccccc4)c(=O)oc3c2)c1	-	-	-	0	-	-	-	-	-	-	-	-
O=c1[nH]c(C(Cl)Cl)nc2sc3c(c12)CCN(Cc1ccccc1)C3	0	0	0	0	0	0	-	-	-	-	-	-
COc1ccc(N2C(=O)/C(=C/c3cccs3)NC2=S)cc1	8.7	0	-	0	0	0	0.013	0.022	0	0.024	0.032	0.011
CC1=CC(C)(C)n2c(O)c(N=NC(N)=S)c3c(C)ccc1c32	3.8	0	-	0	0	0	0	0.012	0	0.016	0	?
COc1ccc(/C=C2\CCc3ccccc3C2=O)cc1CN1CCOCC1	-5.05	0	-	-	-	0	?	?	0.0231	0	?	0
O=C(CSCc1ccc(Cl)cc1)Nc1cc([N+](=O)[O-])ccc1O	-3.4	0	0	0	0	0	0	0	0.022	0.00623	0.0144	0.0083
O=[N+]([O-])c1ccc(NC(=S)NCCc2ccccc2)cc1	0	0	0	0	0	0	-	-	-	-	-	-
CCSc1nnc(-c2sc3nnc(-c4ccccc4)c(-c4ccccc4)c3c2N)o1	0	0	-	0	0	0	-	-	-	-	-	-
CCOC(=O)c1sc2nc(Cc3ccc(Cl)cc3)[nH]c(=S)c2c1C	79.1	0	0	0	0	0	0.0248	0.119	0.0379	0.0522	0.0759	0.0262
CCOC(=O)c1c(C)[nH]c(C)c1C(=O)CSc1nc2ccccc2n1CC	0	0	-	0	0	0	-	-	-	-	-	-
CCOC(=O)c1c(C)[nH]c(C)c1C(=O)CSc1nc2ccccc2c(=O)n1-c1ccc(CC)cc1	3.98	0	0	0	0	0	0	0.0155	0	?	0	?
CC(=O)c1cccc(NC(=O)Cc2coc3cc4c(cc23)CCC4)c1	0	0	0	0	0	0	-	-	-	-	-	-
COc1ccc(CN(Cc2ccccn2)C(=O)CN2C(=O)COc3ccccc32)cc1	-2.77	0	0	0	0	0	0	0	0.0241	0	0.0167	0
S=c1[nH]c2cc3ccccc3cc2[nH]1	3.3!	0	0	-	-	0	0	0.0076	?	0.0091	0	?
S=C1NC[C@H](Cc2cccc3ccccc23)N1CC1CCCCC1	0	0	-	-	-	0	-	-	-	-	-	-
COCCn1c(-c2ccccc2Cl)nc2c(c(=O)c3ccccc3n2C)c1=O	-4.8	0	0	0	31	0	?	0	0.021	0.0058	0.01	0
Cc1ccc(OCCCn2c(=O)sc3ccccc32)cc1	5.79	0	-	0	0	-	0	0	0	0	0	?
SMILES	Cl transport mod	Calpain2 inh	ROMK mod	PKD1 inh	Arbovirus anti	MDM2 E3 inh	KCC2 sec1	KCC2 bumet counter	KCC2 sec2	HEK293 Tl flux	KCC2 retest ouab	HEK293 Tl flux2
COc1cc(S(=O)(=O)NCc2ccccc2)ccc1Br	0	0	0	0	0	0	-	-	-	-	-	-
CC(=O)N1CCN(c2ccc(NC(=S)NC(=O)c3ccc(C)c([N+](=O)[O-])c3)cc2)CC1	0	0	0	-	-	0	-	-	-	-	-	-
COc1ccc(OC)c(S(=O)(=O)Nc2cnc3ccccc3c2)c1	-5.6	0	-	0	0	0	0	0	0	0	0	0
S=c1nc(-c2csc3c2CCCC3)[nH][nH]1	4.2	0	0	0	0	0	0	0.016	0	0.015	0.022	0.017
COc1ccc(CC(=O)NC(=S)NNC(=O)COc2c(C)cccc2C)cc1	7.27	0	0	0	0	0	0.0128	0.0376	0	0.0149	?	0.0122
O=C(CN1CCc2ccccc21)NC(=O)NC1CCCCC1	0	0	-	-	-	-	-	-	-	-	-	-
CCOc1ccc(N2CC(C(=O)Nc3ccc(OC)c(S(=O)(=O)N4CCCCC4)c3)CC2=O)cc1 (stereo unspecified)	0	0	0	0	0	0	-	-	-	-	-	-
Clc1ccc(-c2csc(NNC3=NCCCCC3)n2)cc1	-4.4	0	-	0	0	0	?	0	0	0	0.019	0
Cc1c(N2C(=O)CS/C2=N\N=C\c2ccccc2O)c(=O)n(-c2ccccc2)n1C	0	0	-	0	0	0	-	-	-	-	-	-
COc1ccc(OC)c2c(C)cc(N3CCN(C(=O)c4ccc(F)cc4)CC3)nc12	0	0	-	0	0	0	-	-	-	-	-	-
Cc1ccc(/C=C2\SC(=S)N(c3c(C)n(C)n(-c4ccccc4)c3=O)C2=O)cc1	-3.9	0	0	0	0	0	0	?	0.025	0	0.014	0
CCN(CC)c1ccc(NC(=S)NC(=O)c2ccco2)cc1	69	0	0	0	0	0	0.043	0.17	?	?	0.12	?
Cc1c(N2C(=O)/C(=C/C3CC=CCC3)SC2=S)c(=O)n(-c2ccccc2)n1C (stereo unspecified)	0	0	-	-	-	-	-	-	-	-	-	-
COc1ccc(Nc2nnc(SCC(=O)/C=C3/N(C)c4ccccc4C3(C)C)s2)cc1	0	0	0	0	0	0	-	-	-	-	-	-
CC(/C=N/n1c(-c2cc(C)[nH]n2)n[nH]c1=S)=C\c1ccccc1	-4.4	0	-	0	0	0	0	0	0	?	0	0
Cc1nn(CC(=O)NCc2ccccc2)c(=O)c2ccccc12	0	0	-	0	0	0	-	-	-	-	-	-
